Test [1] deals with CD4 (mouse (endogenous in 3.L2 transgenic mouse T cells)) (UniProt P06332). The test can be described thus: micropipette adhesion frequency assay.
The subject of a further test is 3.L2 TCR T-cell response. The following applies: relative activity of well-characterized ligands; ref [6], [36]; cited from earlier work.
In test [2] the test system is 3.L2 TCR on CD8^+ 3.L2 T cells. The test can be described thus: BFP force-clamp bond lifetime assay, CD8+ 3.L2 T cells. Type of test: binding, mouse. The following applies: for Bond lifetime versus force / Bond type under force: force-clamp, 5-40 pN, CD8+ 3.L2 T cells; for Bond type under force: >300 lifetime events per ligand; for Force at maximum ratio of bond lifetime of Hb to that of the peptide: ratio bond lifetime Hb/peptide vs force (Fig. 6B). In outline: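 Biomembrane force probe force-clamp used beads carrying streptavidin-maleimide and subsaturating biotinylated pMHC-II. Each bond was loaded to a preset force and held constant until it dissociated. pMHC density was adjusted to keep adhesion frequency <20%, for […] single bonds. >300 lifetimes per ligand were taken over 5-40pN, in 5-7 bins. The Hb/peptide lifetime ratio was calculated from the force versus lifetime data.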

Another test concerns 3.L2 TCR. The following applies: 3D SPR; ref [6]; cited from earlier work.
The test system of the next test is CD4 on 3.L2 T cells. In words: Adhesion frequency assay for direct CD4 binding. The arrangement: species or system mouse. The following applies: MCC:I-E^k at >4,000 molecules/μm^2; contact 5s; n≥3 cell pairs, 50 contacts each. In outline:
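3.L2 T cells, negatively selected from 6–8-week mouse spleens, were brought by micropipette into repeated 5-s contacts with human RBCs. The RBCs were biotinylated, streptavidin-linked and coated with noncognate MCC:I-E^k at >4,000 molecules/μm². Site densities came from PE-antibody flow cytometry against standard beads. Adhesion was scored from RBC membrane deflection on retraction, with frequency taken from 50 contacts per cell pair.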

Test [3] has as its system 3.L2 TCR on CD4^+ 3.L2 T cells. The test can be described thus: Micropipette adhesion frequency assay, CD4+ 3.L2 T cells. It counts as binding, mouse. The following applies: T cells treated with anti-CD4 GK1.5, 20 μg/ml. In outline: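 T cells were incubated 30min at 4°C with 20μg/ml anti-CD4 GK1.5, then tested with the same antibody present. Micropipette contacts were made with pMHC-coated RBCs, and adhesion frequency counted from 50 contacts per cell pair over a range of contact times. A least-squares fit to the probabilistic kinetic equation, using measured TCR and pMHC densities, gave AcKa and koff. On-rate = AcKa × koff.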

The next test concerns 3.L2 TCR on T cells. The test can be described thus: Thermal fluctuation assay. It counts as binding, mouse. The following applies: T cells treated with anti-CD4 GK1.5; zero force. In outline: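 Cells were pretreated 30min at 4°C with 20μg/ml anti-CD4 GK1.5, and the antibody was kept in the chamber during measurement. A biomembrane force probe bead bearing subsaturating biotinylated pMHC-II contacted the T cell. Bond lifetime ran from reduction to resumption of bead thermal fluctuations. koff was taken from the negative slope of ln(events with lifetime > t_b) versus t_b.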

The text below walks through data of paper PMC4592802 (Journal of immunology (Baltimore, Md. : 1950), 2015).

Sequence of UniProt P06332 (P06332 27-457): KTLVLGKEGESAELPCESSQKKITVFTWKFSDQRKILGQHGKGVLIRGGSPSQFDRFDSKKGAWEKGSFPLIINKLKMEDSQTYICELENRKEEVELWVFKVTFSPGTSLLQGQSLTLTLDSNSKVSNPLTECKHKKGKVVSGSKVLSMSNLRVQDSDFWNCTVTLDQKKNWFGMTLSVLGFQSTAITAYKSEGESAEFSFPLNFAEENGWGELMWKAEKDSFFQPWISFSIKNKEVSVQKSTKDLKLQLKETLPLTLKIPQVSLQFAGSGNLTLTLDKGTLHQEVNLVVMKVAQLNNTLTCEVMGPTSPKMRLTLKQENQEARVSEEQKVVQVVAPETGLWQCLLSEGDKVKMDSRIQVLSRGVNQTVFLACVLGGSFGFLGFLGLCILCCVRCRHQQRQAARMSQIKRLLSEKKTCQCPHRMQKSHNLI

Turning to “moth cytochrome c (MCC) peptide 88-103 bound to I-E^k (peptide-MHC)”, the adhesion frequency in test [1] is less than 5%.

With GKKVITAFAEGLK [A72], the “Classification of Ligand” value with 3.L2 TCR T-cell response is on record as “Weak antagonist”. For the same substance, in test [2], the “Bond lifetime versus force” value is “decreases monotonically with increasing force”, the “Bond type under force” value is reported as “slip-only bonds” and the “Force at maximum ratio of bond lifetime of Hb to that of the peptide” value is reported as 10-15 pN. Also, the “Detectability by SPR (earlier work)” value in the test on 3.L2 TCR is given as “not previously detectable using SPR”.

ANERADLIAYLKQATK [MCC]: the “Adhesion frequency Pa, noncognate pMHC-II, very high site density” value in the test on CD4 on 3.L2 T cells is recorded as less than 5%.

On to GKKVITAFNEGLK [Hb], for which, in test [3] (calculated as AcKa × koff), the “Effective 2D on-rate, Ackon, with CD4 blocking” value is on record as 3.16 ± 0.42 × 10^−4 μm^4s^−1. Also, in test [3] (zero force), the “2D off-rate, koff (adhesion frequency assay)**, with CD4 blocking” value worked out at 1.89 ± 0.31 s⁻¹. Besides, the “Classification of Ligand” value with 3.L2 TCR T-cell response is “Agonist”. Also, in test [2], the “Bond type under force” value is recorded as “catch-slip bonds”. Besides, the “2D off-rate, koff (thermal fluctuation assay)*, with CD4 blocking” value in the test with 3.L2 TCR on T cells was 1.41 ± 0.17 s⁻¹.

GKKVITAFIEGLK [I72]: the “Classification of Ligand” value with 3.L2 TCR T-cell response was “Antagonist”. Further, in test [2], the “Bond lifetime versus force” value is reported as “decreases monotonically with increasing force”, the “Bond type under force” value is on record as “slip-only bonds” and the “Force at maximum ratio of bond lifetime of Hb to that of the peptide” value was 10-15 pN.

GKKVITAFTEGLK [T72]: in the test on 3.L2 TCR T-cell response, the “Classification of Ligand” value is on record as “Weak agonist”. In test [2], the “Bond type under force” value was “catch-slip bonds”.
